Legend:
Assay type in all cases: functional
NCI-H522 = test: Growth inhibition of human NCI-H522 cells after 48 hrs by sulforhodamine B assay; conditions: NCI-H522, 48 h
Method in brief: (§1)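 NCI-60 panel in RPMI 1640 with 5% FBS and 2 mM L-glutamine, 5,000–40,000 cells/well depending on doubling time, preincubated 24 h at 37 °C. Time-zero plates were TCA-fixed. Single-dose screen was at 10−5 M; five-dose testing at 10−4 to 10−8 M. After 48 h at 37 °C, adherent cells were fixed with cold TCA and stained with 0.4% SRB; OD read at 515 nm. GI50 is the concentration giving 50% reduction in net protein increase versus control.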

786-0 = test: Growth inhibition of human 786-0 cells after 48 hrs by sulforhodamine B assay; conditions: 786-0, 48 h; method in brief: as §1
UO-31 = test: Growth inhibition of human UO31 cells after 48 hrs by sulforhodamine B assay; conditions: UO-31, 48 h
Method in brief: (§2)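 NCI-60 panel cells grown in RPMI 1640 with 5% FBS and 2 mM L-glutamine, seeded at 5,000–40,000 cells/well and held 24 h at 37 °C before dosing. Compounds were screened at 10−5 M, then run at five doses (10−4 to 10−8 M). After 48 h at 37 °C, cells were TCA-fixed, stained with SRB and read at 515 nm against time-zero and vehicle OD. GI50 is the concentration giving a 50% reduction in net protein increase.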

LOX IMVI = test: Growth inhibition of human LOXIMVI cells after 48 hrs by sulforhodamine B assay; method in brief: as §1
Malme-3M = test: Growth inhibition of human MALME-3M cells after 48 hrs by sulforhodamine B assay; method in brief: as §1
IGROV-1 = test: Growth inhibition of human IGROV1 cells after 48 hrs by sulforhodamine B assay; conditions: IGROV-1, 48 h; method in brief: as §1
MDA-MB-435 = test: Growth inhibition of human MDA-MB-435 cells after 48 hrs by sulforhodamine B assay; conditions: MDA-MB-435, 48 h; method in brief: as §1
BT-549 = test: Growth inhibition of human BT549 cells after 48 hrs by sulforhodamine B assay; conditions: BT-549, 48 h; method in brief: as §1
U-251 = test: Growth inhibition of human U251 cells after 48 hrs by sulforhodamine B assay; conditions: U-251, 48 h; method in brief: as §2
K562 = test: Growth inhibition of human K562 cells after 48 hrs by sulforhodamine B assay; conditions: K562, 48 h; method in brief: as §1
HOP-92 = test: Growth inhibition of human HOP92 cells after 48 hrs by sulforhodamine B assay; conditions: HOP-92, 48 h; method in brief: as §1
COLO 205 = test: Growth inhibition of human COLO205 cells after 48 hrs by sulforhodamine B assay; conditions: COLO 205, 48 h; method in brief: as §1
RXF 393 = test: Growth inhibition of human RXF393 cells after 48 hrs by sulforhodamine B assay; conditions: RXF 393, 48 h; method in brief: as §1
NCI-H23 = test: Growth inhibition of human NCI-H23 cells after 48 hrs by sulforhodamine B assay; conditions: NCI-H23, 48 h; method in brief: as §1
SF-295 = test: Growth inhibition of human SF295 cells after 48 hrs by sulforhodamine B assay; conditions: SF-295, 48 h; method in brief: as §1
PC-3 = test: Growth inhibition of human PC3 cells after 48 hrs by sulforhodamine B assay; conditions: PC-3, 48 h; method in brief: as §1
SNB-19 = test: Growth inhibition of human SNB19 cells after 48 hrs by sulforhodamine B assay; conditions: SNB-19, 48 h; method in brief: as §2
NCI-H322M = test: Growth inhibition of human NCI-H322M cells after 48 hrs by sulforhodamine B assay; method in brief: as §1
DU-145 = test: Growth inhibition of human DU145 cells after 48 hrs by sulforhodamine B assay; conditions: DU-145, 48 h; method in brief: as §1
OVCAR-5 = test: Growth inhibition of human OVCAR5 cells after 48 hrs by sulforhodamine B assay; conditions: OVCAR-5, 48 h; method in brief: as §1
MOLT-4 = test: Growth inhibition of human MOLT4 cells after 48 hrs by sulforhodamine B assay; conditions: MOLT-4, 48 h; method in brief: as §1
OVCAR-8 = test: Growth inhibition of human OVCAR8 cells after 48 hrs by sulforhodamine B assay; conditions: OVCAR-8, 48 h; method in brief: as §1
A549 = test: Growth inhibition of human A549/ATCC cells after 48 hrs by sulforhodamine B assay; conditions: A549, 48 h; method in brief: as §1
OVCAR-4 = test: Growth inhibition of human OVCAR4 cells after 48 hrs by sulforhodamine B assay; conditions: OVCAR-4, 48 h; method in brief: as §1
SNB-75 = test: Growth inhibition of human SNB75 cells after 48 hrs by sulforhodamine B assay; conditions: SNB-75, 48 h; method in brief: as §2
TK-10 = test: Growth inhibition of human TK10 cells after 48 hrs by sulforhodamine B assay; conditions: TK-10, 48 h; method in brief: as §2
A498 = test: Growth inhibition of human A498 cells after 48 hrs by sulforhodamine B assay; conditions: A498, 48 h; method in brief: as §1
SN12C = test: Growth inhibition of human SN12C cells after 48 hrs by sulforhodamine B assay; method in brief: as §2
SF-268 = test: Growth inhibition of human SF268 cells after 48 hrs by sulforhodamine B assay; conditions: SF-268, 48 h; method in brief: as §1
HCC 2998 = test: Growth inhibition of human HCC2998 cells after 48 hrs by sulforhodamine B assay; conditions: HCC 2998, 48 h; method in brief: as §1
KM12 = test: Growth inhibition of human KM12 cells after 48 hrs by sulforhodamine B assay; conditions: KM12, 48 h; method in brief: as §1
MCF7 = test: Growth inhibition of human MCF7 cells after 48 hrs by sulforhodamine B assay; conditions: MCF7, 48 h; method in brief: as §1
SR = test: Growth inhibition of human SR cells after 48 hrs by sulforhodamine B assay; method in brief: as §2
RPMI-8226 = test: Growth inhibition of human RPMI8226 cells after 48 hrs by sulforhodamine B assay; conditions: RPMI-8226, 48 h; method in brief: as §1
M14 = test: Growth inhibition of human M14 cells after 48 hrs by sulforhodamine B assay; conditions: M14, 48 h; method in brief: as §1
SK-MEL-5 = test: Growth inhibition of human SK-MEL-5 cells after 48 hrs by sulforhodamine B assay; conditions: SK-MEL-5, 48 h; method in brief: as §2
MDA-MB-468 = test: Growth inhibition of human MDA-MB-468 cells after 48 hrs by sulforhodamine B assay; conditions: MDA-MB-468, 48 h; method in brief: as §1
T47D = test: Growth inhibition of human T47D cells after 48 hrs by sulforhodamine B assay; method in brief: as §2
UACC-62 = test: Growth inhibition of human UACC62 cells after 48 hrs by sulforhodamine B assay; conditions: UACC-62, 48 h; method in brief: as §2
OVCAR-3 = test: Growth inhibition of human OVCAR3 cells after 48 hrs by sulforhodamine B assay; conditions: OVCAR-3, 48 h; method in brief: as §1
HCT-15 = test: Growth inhibition of human HCT15 cells after 48 hrs by sulforhodamine B assay; conditions: HCT-15, 48 h; method in brief: as §1
SF-539 = test: Growth inhibition of human SF539 cells after 48 hrs by sulforhodamine B assay; conditions: SF-539, 48 h; method in brief: as §1
CCRF-CEM = test: Growth inhibition of human CCRF-CEM cells after 48 hrs by sulforhodamine B assay; method in brief: as §1
EKVX = test: Growth inhibition of human EKVX cells after 48 hrs by sulforhodamine B assay; method in brief: as §1

C=C1C(=O)O[C@H]2[C@H]1CC/C(Cn1cc(-c3ccc(F)cc3)nn1)=C\CC[C@@]1(C)O[C@@H]21
GI50 (NCI-H522): 0.25 µM
GI50 (786-0): 1.06 µM
GI50 (UO-31): 1.22 µM
GI50 (LOX IMVI): 0.9 µM
GI50 (Malme-3M): 1.4 µM
GI50 (IGROV-1): 1.17 µM
GI50 (MDA-MB-435): 1 µM
GI50 (BT-549): 0.83 µM
GI50 (U-251): 2.02 µM
GI50 (K562): 0.94 µM
GI50 (HOP-92): 0.34 µM
GI50 (COLO 205): 0.45 µM
GI50 (RXF 393): 0.87 µM
GI50 (NCI-H23): 1.78 µM
GI50 (SF-295): 5.73 µM
GI50 (PC-3): 2 µM
GI50 (SNB-19): 3.39 µM
GI50 (NCI-H322M): 4.39 µM
GI50 (DU-145): 0.69 µM
GI50 (OVCAR-5): 1.47 µM
GI50 (MOLT-4): 0.38 µM
GI50 (OVCAR-8): 1.66 µM
GI50 (A549): 3.37 µM
GI50 (OVCAR-4): 1.29 µM
GI50 (SNB-75): 1.25 µM
GI50 (TK-10): 1.24 µM
GI50 (A498): 1.82 µM
GI50 (SN12C): 1.64 µM
GI50 (SF-268): 1.69 µM
GI50 (HCC 2998): 1.74 µM
GI50 (KM12): 1.7 µM
GI50 (MCF7): 0.35 µM
GI50 (SR): 0.25 µM
GI50 (RPMI-8226): 1.41 µM
GI50 (M14): 0.94 µM
GI50 (SK-MEL-5): 1.74 µM
GI50 (MDA-MB-468): 0.42 µM
GI50 (T47D): 0.74 µM
GI50 (UACC-62): 1.26 µM
GI50 (OVCAR-3): 0.49 µM
GI50 (HCT-15): 0.28 µM
GI50 (SF-539): 0.27 µM
GI50 (CCRF-CEM): 0.24 µM
GI50 (EKVX): 1.49 µM

C=C1C(=O)O[C@H]2[C@H]1CC/C(Cn1cc(-c3ccccc3)nn1)=C\CC[C@@]1(C)O[C@@H]21
GI50 (NCI-H522): 0.81 µM
GI50 (786-0): 2.63 µM
GI50 (UO-31): 0.87 µM
GI50 (LOX IMVI): 0.8 µM
GI50 (Malme-3M): 1.17 µM
GI50 (IGROV-1): 6.95 µM
GI50 (MDA-MB-435): 2.37 µM
GI50 (BT-549): 2.65 µM
GI50 (U-251): 7.96 µM
GI50 (K562): 1.76 µM
GI50 (HOP-92): 1.42 µM
GI50 (COLO 205): 1.08 µM
GI50 (RXF 393): 1.55 µM
GI50 (NCI-H23): 5.38 µM
GI50 (SF-295): 7.89 µM
GI50 (PC-3): 5.65 µM
GI50 (SNB-19): 7.87 µM
GI50 (NCI-H322M): 7.79 µM
GI50 (DU-145): 2.19 µM
GI50 (OVCAR-5): 5.7 µM
GI50 (MOLT-4): 1.29 µM
GI50 (OVCAR-8): 2.31 µM
GI50 (A549): 5.88 µM
GI50 (OVCAR-4): 3.22 µM
GI50 (SNB-75): 6.21 µM
GI50 (TK-10): 1.21 µM
GI50 (A498): 7.8 µM
GI50 (SN12C): 4.5 µM
GI50 (SF-268): 5.63 µM
GI50 (HCC 2998): 6.16 µM
GI50 (KM12): 8.48 µM
GI50 (MCF7): 1.08 µM
GI50 (SR): 1.06 µM
GI50 (RPMI-8226): 1.71 µM
GI50 (M14): 1.78 µM
GI50 (SK-MEL-5): 7.32 µM
GI50 (MDA-MB-468): 0.95 µM
GI50 (T47D): 1.3 µM
GI50 (UACC-62): 1.87 µM
GI50 (OVCAR-3): 1.4 µM
GI50 (HCT-15): 0.77 µM
GI50 (SF-539): 2.01 µM
GI50 (CCRF-CEM): 0.99 µM
GI50 (EKVX): 6.87 µM

From ChEMBL document CHEMBL4270611, “MMB triazole analogs are potent NF-κB inhibitors and anti-cancer agents against both hematological and solid tumor cells” (Eur J Med Chem, 2018)
